This data set can be described thus: Toxicity liver stage against HepG2, at 10uM. In kind it is cell-based. Details: test concentration 10 uM, cell line HepG2-A16-CD81EGFP. Conditions: human, HepG2-A16-CD81EGFP cells; read-out: INHIBITION
Put shortly: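 Uninfected HepG2-A16-CD81EGFP cells, 3 × 10^3 per well, 1536-well, plated on prespotted compound at 10 μM final, parasite-free screening media added to match infected plates; puromycin 10 μM positive, DMSO 0.5% negative; run in parallel with 48 h PbLuc assay at 37 °C, 5% CO2; viability by CellTiter-Glo luminescence, normalized to controls.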

On to `Cc1nn(C)c(Cl)c1C1CCCN1Cc1nnc(C2CC2)n1C` (stereo unspecified), for which the cytotoxicity at 10 µM is -2.24%.
The result for `Cc1noc(C)c1CN(C)C(=O)c1cnc(C2CC2)nc1O` reads -4.65%.
Consider `CC(CN1CCOC1=O)NC(=O)c1cccc(Cl)c1Cl` (stereo unspecified), for which the cytotoxicity at 10 µM is -3.26%.
The result for `CC(C)Cc1noc(C2CCN(C(=O)c3cccs3)CC2)n1` reads 9.81%; that for `Cc1nc2ccccn2c1CC(=O)N[C@@H]1CC[C@@H](N2CCCC2)[C@@H]1O`, -12.4%.
For `Cc1nc[nH]c1C(=O)N1CCC2(CN(C)C(=O)O2)C1` (stereo unspecified) the value was 2.99%; for `Cc1noc(C)c1CN1CCN(Cc2nccn2C)C(C)C1` (stereo unspecified), -5.38%; for `O=C(NCc1ccccn1)[C@@]12CCO[C@@H]1CCN(Cc1ccccn1)C2`, -112%.
The result for `CCN(CC)CCCNc1nc(C)nc2c1CCN(C)C2` reads 3.19%; that for `CCc1ncc2c(n1)CN(Cc1cc(C)on1)CC2`, -16.7%.
Consider `Cc1cc(C)nc(N2CCN(C(=O)c3ccc(C4CCCO4)s3)CC2)n1` (stereo unspecified), for which the cytotoxicity at 10 µM is 9.07%.
For `CCCS(=O)(=O)N1CCOC2(CCCN(c3ccc(C)nn3)C2)C1` (stereo unspecified) the value was 2.08%; for `O=C(Cn1cccn1)Nc1ccc(N2CCOCC2)cc1`, -2.51%.
Take `COC(=O)CN1CCN(c2cccc(C)c2)CC1`: the cytotoxicity at 10 µM stood at 3.54%.
The result for `Cc1cc(-c2cnc(NC3CC3)nc2-c2ccoc2C)on1` reads 2.13%; that for `CCOc1ccc(C#N)cc1NC(=O)N1CCC(n2cncn2)CC1`, 20.3%.
As for `O=C(NCc1ccccc1)N1Cc2nc(COCC3CC3)oc2C1`, the cytotoxicity at 10 µM came out at 8.67%.
For `COc1cc(C)c(CN2CCC3(CC2)[C@H](O)C[C@@H]3OCCN)cc1C` the value was 13.6%; for `CC1(C(=O)N2CCOCC2)CN(Cc2ccccc2F)CCO1` (stereo unspecified), 2.03%.
The result for `CCCC1COCCN1Cc1ccc(NC(C)=O)cc1` (stereo unspecified) reads -145%; that for `Fc1cccnc1O[C@@H]1CC[C@H]2[C@H]1OCCN2Cc1nccs1`, 4.93%; that for `CC(NC(=O)N(C)CCCOc1ccccc1)c1nncn1C` (stereo unspecified), -5.4%.
For `CC1=Nc2c(c(=O)[nH]n2C(C)C)C(c2ccc3c(c2)OCCO3)S1` (stereo unspecified) the value was -1.01%.
`COCCN(CCOC)c1nc2c(s1)c(C)nn2C`: the cytotoxicity at 10 µM was -40.5%.
For `COc1ccc(CC(=O)Nc2c(C)nc(N3CCCC3)nc2C)cc1`, the cytotoxicity at 10 µM was 2.05%.
For `Cc1n[nH]c(=O)c2c(NC(=O)CN3CCOC(C)C3)oc(C)c12` (stereo unspecified) the value was -0.524%.
For the compound `Cc1oncc1C(=O)N1CC2CC1(C(=O)N1CCCC1)C2`, the cytotoxicity at 10 µM was found to be 4.91%.
`COc1cc(C)nc(N2CCN(Cc3nccn3C)CC2)n1`: the cytotoxicity at 10 µM is -1.8%.
The result for `CCN(CC)C(=O)Nc1cc2c(cc1SC)OCCO2` reads -7.87%; that for `COCc1cnc2n1CCN(C(=O)c1ccc3ccccc3n1)C2C` (stereo unspecified), -112%; that for `Cn1cc(CN2CCn3c(CNC(=O)c4cccn4C)cnc3C2)cn1`, -3.47%.
For `COc1ccc(C(=O)NS(C)(=O)=O)cc1-c1ccccc1` the value was -0.0142%; for `CCc1nsc(NC2CCOC3(CCCC3)C2)n1` (stereo unspecified), 13%.
The result for `O=C1N[C@H]2OCCC[C@H]2[C@H](c2ccccc2)N1` reads -0.675%; that for `Cc1ccc(NCc2cn3c(n2)CN(Cc2ccc(C)o2)CC3)nn1`, 8.19%.
As for `Cc1ccccc1NC(=O)N1CC[C@@H]2CN(C)S(=O)(=O)[C@@H]2CC1`, the cytotoxicity at 10 µM was determined as 4%.
Regarding `CCCNC(=O)C1CCN(CC(O)c2ccccc2)CC1` (stereo unspecified), the cytotoxicity at 10 µM is -2.21%.
The result for `CC(C(=O)N1CCCC1)N1CCCN(C(=O)Oc2ccccc2)CC1` (stereo unspecified) reads 3.4%.
The result for `CCN(CC)c1ncccc1CNCc1ccc(-c2ccn[nH]2)s1` reads 6.43%; that for `Cc1c(C2NC3(CCCC3)C(=O)N2CC2CC2)cc(C#N)n1C` (stereo unspecified), -1.99%; that for `CC(C)N1CCC2(CC1)C(=O)N(c1cccnc1)c1c(F)cccc12`, 7.13%.
The result for `CCc1cnc(CN2CCC(N(C)Cc3noc(C)n3)C2)o1` (stereo unspecified) reads 4.92%; that for `O=S(=O)(CCO)Cc1ccc(OC(F)F)cc1`, -2.88%.
For the compound `OC1(CNCc2ccc(F)c(C(F)(F)F)c2)CCOC1` (stereo unspecified), the cytotoxicity at 10 µM was 9.21%.
For `CN(C)c1ncccc1C(=O)N1CCc2c(ncn2C2CC2)C1` the value was 1.28%.
For `CCn1nc(C)cc1C(=O)N1C[C@@H]2C[C@@H](C)O[C@@H]2C1` the value was 5.53%.
For `c1ccc2nc(CN3CCCC3c3noc(C4CC4)n3)ccc2c1` (stereo unspecified) the value was -5.48%; for `Cc1cc(CN2C[C@@H](C)[C@@]3(CCN(CC(=O)N(C)C)C3=O)C2)oc1C`, 9.94%.
As to `COCc1cc(N2CCN(C3CCCCC3)CC2)n2nccc2n1`, the cytotoxicity at 10 µM came to 3.59%.
The result for `O=C(c1coc2ccccc12)N1CCS(=O)(=O)CC1` reads 2.64%; that for `Cn1cc(CCCN2CCCC(c3cc(C(F)(F)F)[nH]n3)C2)cn1` (stereo unspecified), -2.59%; that for `Cc1noc(C)c1CN1CC[C@H]2OCC[C@@H](C(=O)N3CCCO3)[C@@H]2C1`, -8.25%.
Consider `O=C(c1ccc(O)cc1)N1C[C@@H]2CCN(c3cccnc3)C[C@@H]2C1`, for which the cytotoxicity at 10 µM was -50.9%.
Take `COc1cccc(-c2nccc(C3CCCN3C)n2)c1` (stereo unspecified): the cytotoxicity at 10 µM is 9.27%.
For `NC(=O)N1CCCCCC1C1CCN(c2nccc(C(F)(F)F)n2)CC1` (stereo unspecified) the value was 4.82%; for `CCc1nc(Nc2cccc(C(=O)NC)c2)c2c(n1)c(C)nn2CC`, 1.41%; for `COc1ccc2c(c1)nc1n2[C@@H](CNC(=O)c2ccccn2)COC1`, -3.03%.
For `CN(C)C(=O)N1CCN(C(=O)c2ccn3ccnc3c2)CC1` the value was -5.02%; for `CC(=O)N1CCc2nnc(C3CCCN3CC3CCCCC3)n2CC1` (stereo unspecified), -1.54%; for `COc1cccc(-c2cnc(C3CCNCC3)cn2)c1`, -30.4%.
The result for `CN(CC(=O)N1CCN(CC(C)(C)O)CC1)c1ccc(Cl)cn1` reads -2.87%; that for `CCOC(=O)NC(CNC(=O)CCc1ccccn1)CC(C)C` (stereo unspecified), -4.61%.
Turning to `Cn1c2c(ccc1=O)CC(NS(C)(=O)=O)CC2` (stereo unspecified), the cytotoxicity at 10 µM is 3.99%.
The result for `CS(=O)(=O)N1CCc2[nH]cnc2C12CCN(C1CCOCC1)CC2` reads -4.52%.
The result for `CN1CCCCC1(C)C(=O)N1CCC(c2ccccn2)CC1` (stereo unspecified) reads 1.66%; that for `CCS(=O)(=O)CC(=O)Nc1ccccc1N1CCc2ccccc21`, 9.26%; that for `CS(=O)(=O)N1CC2(CCCN(C3COC3)C2)Cc2ccccc21` (stereo unspecified), 5.15%.
The result for `Cc1cc(CN2CCN(C(=O)Nc3cccnc3)CC2)on1` reads -7.72%; that for `CCn1cncc1Cn1ncc2ccccc2c1=O`, 3.7%.
For `O=C(CSCCN1CCOCC1)N1CCCCCC1`, the cytotoxicity at 10 µM amounted to 10.4%.
For `Cc1ccc(N2CCN(Cc3ccccc3)C3(CCNCC3)C2=O)cn1` the value was 12.1%.

The values are drawn from ChEMBL document CHEMBL4513216, “Probing the Open Global Health Chemical Diversity Library for Multistage-Active Starting Points for Next-Generation Antimalarials” (ACS Infect Dis, 2020).
